Laboratory results: ChEMBL document CHEMBL5724801, “EUbOPEN Chemogenomics Library - Multiplex” (2024)
Several values for one entry are separate records, joined by “and”; a condition that tells them apart may be missing. Equal values may be shown once.

Test system: Fibroblast
Assay: Multiplex assay against human fibroblast
Type: toxicity, cell-based
Details: 12 h, 1 µM, compound concentration 1 uM
Outline: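 At seeding, live cells were stained with Hoechst33342, BioTracker Green Microtubule Cytoskeleton Dye, MitoTracker Red and Annexin V Alexa Fluor 680. After compound addition they were imaged on a CQ1 microscope at 37°C and 5% CO2, and CellPathfinder machine-learning gating sorted them into Hoechst high-intensity objects or normal cells, with normal cells further split into healthy, pyknosed or fragmented nuclei and pyknosed cells into mitotic or apoptotic. Tubulin, mitochondrial-mass and membrane-permeability phenotypes are given as per cents of cells with healthy nuclei.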

Compound | Population Apoptotic (%) | Population Fragmented Nuclei (%) | Population Healthy Nuclei (%) | Population Hoechst High Intensity Objects (%) | Population Membrane Permeable-Phenotype (%) | Population Mitochondria Different-Phenotype (%) | Population Mitotic Cells (%) | Population Normal (%) | Population Pyknosed Nuclei (%) | Population Tubulin-Different-Phenotype (%)
CCCN1CCC[C@@H]2Cc3n[nH]cc3C[C@H]21.Cl [QUINPIROLE HYDROCHLORIDE] | 45% and 52% | 14% and 22% | 65% and 60% | 2% and 6% | 0% and 7% | 3% and 6% | 54% and 47% | 97% and 93% | 20% and 17% | 17% and 50%
O=C(NCCN1CCC(n2c(=O)[nH]c3cc(Cl)ccc32)CC1)c1ccc(F)cc1 [HALOPEMIDE] | 32% and 44% | 11% and 27% | 62% and 43% | 0% and 7% | 1% and 10% | 10% and 0% | 67% and 56% | 99% and 92% | 26% and 29% | 29% and 56%

Same assay, conditions: 12 h, 1 µM, compound concentration 1 uM

Compound | Total Cell Count
CCCN1CCC[C@@H]2Cc3n[nH]cc3C[C@H]21.Cl [QUINPIROLE HYDROCHLORIDE] | 156 and 139
O=C(NCCN1CCC(n2c(=O)[nH]c3cc(Cl)ccc32)CC1)c1ccc(F)cc1 [HALOPEMIDE] | 120 and 92

Same assay, conditions: 12 h, 10 µM, compound concentration 10 uM

Compound | Population Apoptotic (%) | Population Fragmented Nuclei (%) | Population Healthy Nuclei (%) | Population Hoechst High Intensity Objects (%) | Population Membrane Permeable-Phenotype (%) | Population Mitochondria Different-Phenotype (%) | Population Mitotic Cells (%) | Population Normal (%) | Population Pyknosed Nuclei (%) | Population Tubulin-Different-Phenotype (%)
CCCN1CCC[C@@H]2Cc3n[nH]cc3C[C@H]21.Cl [QUINPIROLE HYDROCHLORIDE] | 58% and 45% | 16% and 23% | 68% and 59% | 4% and 2% | 1% and 10% | 6% | 41% and 54% | 95% and 97% | 15% and 17% | 33% and 55%
O=C(NCCN1CCC(n2c(=O)[nH]c3cc(Cl)ccc32)CC1)c1ccc(F)cc1 [HALOPEMIDE] | 55% and 31% | 15% and 24% | 54% and 34% | 3% and 4% | 0% and 6% | 17% and 14% | 44% and 68% | 96% and 95% | 30% and 41% | 77% and 87%

Same assay, conditions: 12 h, 10 µM, compound concentration 10 uM

Compound | Total Cell Count
CCCN1CCC[C@@H]2Cc3n[nH]cc3C[C@H]21.Cl [QUINPIROLE HYDROCHLORIDE] | 115 and 184
O=C(NCCN1CCC(n2c(=O)[nH]c3cc(Cl)ccc32)CC1)c1ccc(F)cc1 [HALOPEMIDE] | 204 and 148

Same assay, conditions: 24 h, 1 µM, compound concentration 1 uM

Compound | Population Apoptotic (%) | Population Fragmented Nuclei (%) | Population Healthy Nuclei (%) | Population Hoechst High Intensity Objects (%) | Population Membrane Permeable-Phenotype (%) | Population Mitochondria Different-Phenotype (%) | Population Mitotic Cells (%) | Population Normal (%) | Population Pyknosed Nuclei (%) | Total Cell Count
CCCN1CCC[C@@H]2Cc3n[nH]cc3C[C@H]21.Cl [QUINPIROLE HYDROCHLORIDE] | 52% and 34% | 21% and 28% | 64% and 53% | 1% and 2% | 0% and 1% | 2% and 7% | 47% and 65% | 98% | 13% and 17% | 172 and 150
O=C(NCCN1CCC(n2c(=O)[nH]c3cc(Cl)ccc32)CC1)c1ccc(F)cc1 [HALOPEMIDE] | 58% and 37% | 16% and 32% | 69% and 41% | 3% and 10% | 1% and 5% | 9% and 8% | 41% and 62% | 96% and 90% | 13% and 26% | 128 and 100

Same assay, conditions: 24 h, 1 µM, compound concentration 1 uM

Compound | Population Tubulin-Different-Phenotype (%)
O=C(NCCN1CCC(n2c(=O)[nH]c3cc(Cl)ccc32)CC1)c1ccc(F)cc1 [HALOPEMIDE] | 38% and 59%

Same assay, conditions: 24 h, 10 µM, compound concentration 10 uM

Compound | Population Apoptotic (%) | Population Fragmented Nuclei (%) | Population Healthy Nuclei (%) | Population Hoechst High Intensity Objects (%) | Population Membrane Permeable-Phenotype (%) | Population Mitochondria Different-Phenotype (%) | Population Mitotic Cells (%) | Population Normal (%) | Population Pyknosed Nuclei (%) | Population Tubulin-Different-Phenotype (%)
CCCN1CCC[C@@H]2Cc3n[nH]cc3C[C@H]21.Cl [QUINPIROLE HYDROCHLORIDE] | 75% and 55% | 22% and 38% | 67% and 51% | 2% and 1% | 0% and 7% | 7% and 3% | 25% and 45% | 97% and 98% | 10% and 9% | 32% and 39%
O=C(NCCN1CCC(n2c(=O)[nH]c3cc(Cl)ccc32)CC1)c1ccc(F)cc1 [HALOPEMIDE] | 67% and 41% | 23% and 26% | 51% and 38% | 5% and 6% | 0% and 12% | 28% and 32% | 32% and 58% | 95% and 93% | 24% and 35% | 78% and 94%

Same assay, conditions: 24 h, 10 µM, compound concentration 10 uM

Compound | Total Cell Count
CCCN1CCC[C@@H]2Cc3n[nH]cc3C[C@H]21.Cl [QUINPIROLE HYDROCHLORIDE] | 119 and 209
O=C(NCCN1CCC(n2c(=O)[nH]c3cc(Cl)ccc32)CC1)c1ccc(F)cc1 [HALOPEMIDE] | 220 and 140

Same assay, conditions: 48 h, 1 µM, compound concentration 1 uM

Compound | Population Apoptotic (%) | Population Fragmented Nuclei (%) | Population Healthy Nuclei (%) | Population Hoechst High Intensity Objects (%) | Population Membrane Permeable-Phenotype (%) | Population Mitochondria Different-Phenotype (%) | Population Mitotic Cells (%) | Population Normal (%) | Population Pyknosed Nuclei (%) | Population Tubulin-Different-Phenotype (%)
CCCN1CCC[C@@H]2Cc3n[nH]cc3C[C@H]21.Cl [QUINPIROLE HYDROCHLORIDE] | 68% and 38% | 23% and 37% | 62% and 53% | 3% and 1% | 0% and 8% | 3% and 4% | 32% and 61% | 96% and 98% | 14% and 8% | 21% and 42%
O=C(NCCN1CCC(n2c(=O)[nH]c3cc(Cl)ccc32)CC1)c1ccc(F)cc1 [HALOPEMIDE] | 52% and 35% | 14% and 38% | 68% and 43% | 3% and 4% | 4% and 14% | 7% and 4% | 47% and 64% | 96% and 95% | 17% | 36% and 63%

Same assay, conditions: 48 h, 1 µM, compound concentration 1 uM

Compound | Total Cell Count
CCCN1CCC[C@@H]2Cc3n[nH]cc3C[C@H]21.Cl [QUINPIROLE HYDROCHLORIDE] | 175 and 157
O=C(NCCN1CCC(n2c(=O)[nH]c3cc(Cl)ccc32)CC1)c1ccc(F)cc1 [HALOPEMIDE] | 128 and 99

Same assay, conditions: 48 h, 10 µM, compound concentration 10 uM

Compound | Population Apoptotic (%) | Population Fragmented Nuclei (%) | Population Healthy Nuclei (%) | Population Hoechst High Intensity Objects (%) | Population Membrane Permeable-Phenotype (%) | Population Mitochondria Different-Phenotype (%) | Population Mitotic Cells (%) | Population Normal (%) | Population Pyknosed Nuclei (%) | Population Tubulin-Different-Phenotype (%)
CCCN1CCC[C@@H]2Cc3n[nH]cc3C[C@H]21.Cl [QUINPIROLE HYDROCHLORIDE] | 53% and 46% | 23% and 43% | 65% and 48% | 1% and 3% | 2% | 6% and 4% | 46% and 53% | 98% and 96% | 11% and 8% | 31% and 48%
O=C(NCCN1CCC(n2c(=O)[nH]c3cc(Cl)ccc32)CC1)c1ccc(F)cc1 [HALOPEMIDE] | 80% and 48% | 32% and 35% | 50% and 45% | 10% and 5% | 0% and 10% | 35% and 15% | 19% and 52% | 89% and 94% | 17% and 19% | 77% and 96%

Same assay, conditions: 48 h, 10 µM, compound concentration 10 uM

Compound | Total Cell Count
CCCN1CCC[C@@H]2Cc3n[nH]cc3C[C@H]21.Cl [QUINPIROLE HYDROCHLORIDE] | 119 and 192
O=C(NCCN1CCC(n2c(=O)[nH]c3cc(Cl)ccc32)CC1)c1ccc(F)cc1 [HALOPEMIDE] | 229 and 136
